From ChEMBL document CHEMBL1146333, “Synthesis and antitumor evaluation of a novel series of triaminotriazine derivatives” (Bioorg Med Chem, 2007)
Activity calls are given as the source filed them. The calls are words filed in the database; no cut-off is given here.

Columns and labels:
[1] = tested on: HT-29; assay: Growth inhibition of human HT29 cells after 72 hrs by SRB assay; format: functional, cell-based; conditions: HT-29, 72 h
In short: (§1)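 HCT-116 and HT-29 human colorectal lines (ATCC) grown in RPMI-1640 with 10% FBS, 2 mmol/L glutamine, penicillin/streptomycin, at 37 °C in 5% CO2. Seeded at 6000 cells/well, attached overnight, then treated in triplicate with graded concentrations for 72 h. Cells fixed in 10% TCA, stained with SRB, and A515 read. IC50 obtained by the Logit method; mean of three independent tests.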

[2] = tested on: HT-29; assay: Growth inhibition of human HT29 cells at 10 uM after 72 hrs by SRB assay; format: functional; conditions: for inhibition at 10 µM: HT-29, 72 h
In short: (§2)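 SRB growth assay on HCT-116 or HT-29 cells (RPMI-1640, 10% FBS, 37 °C, 5% CO2). Seeded at 6000 cells/well, attached overnight, exposed in triplicate at 10 μM for 72 h. Cells TCA-fixed, SRB-stained, A515 read. Percent inhibition = [1 − A515 treated/A515 control] × 100; mean of three determinations.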

[3] = tested on: HCT-116; assay: Growth inhibition of human HCT116 cells at 10 uM after 72 hrs by SRB assay; format: functional; conditions: for inhibition at 10 µM: HCT-116, 72 h; in short: as §2
[4] = tested on: HCT-116; assay: Growth inhibition of human HCT116 cells after 72 hrs by SRB assay; format: functional, cell-based; conditions: HCT-116, 72 h; in short: as §1
[5] = tested on: Mus musculus; assay: Tumor weight in KM mouse at 100 mg/kg, ip; format: functional; conditions: route intraperitoneal
[6] = Cmax in Sprague-Dawley rat at 10 mg/kg, po after 15 mins; format: ADME, organism-based; design: dose 10 mg/kg, route oral; conditions: in vivo
In short: (§3)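 Sprague–Dawley rats given one oral gavage dose of 10 mg/kg suspended in 0.5% CMC-Na. Orbital-sinus blood drawn at 0, 5, 15, 30 min and 1, 2, 4, 6, 8 h; plasma frozen at −70 °C, extracted with EtOAc, and quantified by LC–MS/MS. Cmax and Tpeak read directly from the data; t1/2 = 0.693/k; mean ± SD.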

[7] = tested on: Rattus norvegicus; assay: Volume of distribution in Sprague-Dawley rat at 2 mg/kg, iv; format: ADME, organism-based; design: dose 2 mg/kg, route intravenous; conditions: in vivo
In short: (§4)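 Sprague–Dawley rats acclimatized one week, then given one iv dose of 2 mg/kg in PEG400:cremophor (100:15, v/v). Orbital-sinus blood drawn under light ether at 0, 5, 15, 30 min and 1, 2, 4, 6, 8 h; plasma stored at −70 °C.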

[8] = Elimination half life in Sprague-Dawley rat at 10 mg/kg, po; format: ADME, organism-based; design: dose 10 mg/kg, route oral; conditions: in vivo; in short: as §3
[9] = tested on: Mus musculus; assay: Increase in body weight in KM mouse at 200 mg/kg, ip after 7 days; format: functional; conditions: route intraperitoneal
In short: (§5)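 Sarcoma 180 cells implanted in the axilla of female KM mice (6–8 weeks) on Day 0, randomized on Day 1 (control 20/group, treated 10/group). Treated mice got 200 mg/kg ip once daily for 7 days, suspended in 0.5% CMC. Mice killed 24 h after the last dose; body and tumor weights taken. Inhibition = (control − treated mean tumor weight)/control mean tumor weight × 100%.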

[10] = tested on: Mus musculus; assay: Increase in body weight in KM mouse at 100 mg/kg, ip; format: functional; conditions: route intraperitoneal
[11] = Mean resident time in Sprague-Dawley rat at 10 mg/kg, po; format: ADME, organism-based; design: dose 10 mg/kg, route oral; conditions: in vivo; in short: as §3
[12] = tested on: Sarcoma-180; assay: Antitumor activity in sarcoma180 cells implanted in KM mouse at 200 mg/kg, ip after 7 days; format: functional; conditions: route intraperitoneal; in short: as §5
[13] = Elimination half life in Sprague-Dawley rat at 2 mg/kg, iv; format: ADME, organism-based; design: dose 2 mg/kg, route intravenous; conditions: in vivo; in short: as §4
[14] = tested on: Mus musculus; assay: Tumor weight in KM mouse at 200 mg/kg, ip after 7 days; format: functional; conditions: route intraperitoneal; in short: as §5
[15] = Oral bioavailability in Sprague-Dawley rat at 10 mg/kg; format: ADME, organism-based; conditions: in vivo
In short: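 Rats received 10 mg/kg oral (0.5% CMC-Na) or 2 mg/kg iv (PEG400:cremophor 100:15). Serial plasma samples, 0–8 h, quantified by LC–MS/MS after EtOAc extraction. F = (AUCoral × Dose_iv)/(AUC_iv × Dose_oral) × 100%.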

[16] = Clearance in Sprague-Dawley rat at 2 mg/kg, iv; format: ADME, organism-based; design: dose 2 mg/kg, route intravenous; conditions: in vivo; in short: as §4
[17] = Mean resident time in Sprague-Dawley rat at 2 mg/kg, iv; format: ADME, organism-based; design: dose 2 mg/kg, route intravenous; conditions: in vivo; in short: as §4

Row | Compound | inhibition at 10 µM [2] [%] | inhibition at 10 µM [3] [%] | further results
1 | Brc1ccc(Nc2nc(Nc3ccccc3)nc(N3CCOCC3)n2)cc1 | 89.7 | 77.7 | IC50 [1]: 25 µM
2 | COc1ccc(Nc2nc(NCCN3CCOCC3)nc(Nc3ccccc3)n2)cc1 | 74.6 | – | Activity [3]: inactive
3 | COc1cccc(Nc2nc(Nc3ccccc3)nc(N3CCOCC3)n2)c1 | 87.4 | 82.6 | IC50 [1]: 39 µM
4 | COc1ccccc1Nc1nc(Nc2ccccc2)nc(N2CCOCC2)n1 | 89.3 | 78.3 | –
5 | COc1ccc(Nc2nc(Nc3ccc(F)cc3)nc(N3CCOCC3)n2)cc1 | 82.3 | – | Activity [3]: inactive
6 | NS(=O)(=O)c1ccc(Nc2nc(Nc3ccccc3)nc(N3CCOCC3)n2)cc1 | 80.4 | 96.2 | IC50 [4]: 2 µM
7 | COc1ccc(Nc2nc(NCc3ccccc3)nc(N3CCOCC3)n2)cc1 | 88.4 | 20.1 | –
8 | CCOc1ccc(Nc2nc(Nc3ccccc3)nc(N3CCOCC3)n2)cc1 | 87.5 | 64.1 | –
9 | NS(=O)(=O)c1ccc(Nc2nc(N3CCOCC3)nc(N3CCOCC3)n2)cc1 | – | – | Activity [2]: inactive; Activity [3]: inactive
10 | COc1ccc(Nc2nc(Nc3ccc(OC)cc3)nc(N3CCOCC3)n2)cc1 | 80.6 | 53.3 | IC50 [1]: 100 µM
11 | c1ccc(Nc2nc(Nc3ccccc3)nc(N3CCOCC3)n2)cc1 | 85 | 81.3 | IC50 [1]: 31 µM; IC50 [4]: 4.7 µM
12 | COc1ccc(Nc2nc(Nc3ccccc3)nc(N3CCOCC3)n2)cc1OC | 76.4 | 84.7 | IC50 [4]: 0.92 µM
13 | OCCNc1nc(Nc2ccccc2)nc(Nc2ccccc2)n1 | 33.9 | – | Activity [3]: inactive
14 | c1ccc(CNc2nc(NCc3ccccc3)nc(N3CCOCC3)n2)cc1 | 50 | – | Activity [3]: inactive
15 | Fc1ccc(Nc2nc(NCc3ccccc3)nc(N3CCOCC3)n2)cc1 | 87.1 | 10.1 | –
16 | COc1ccc(Nc2nc(N3CCOCC3)nc(N3CCOCC3)n2)cc1 | 74.2 | 6.9 | –
17 | Clc1ccc(Nc2nc(Nc3ccccc3)nc(N3CCOCC3)n2)cc1 | 87.1 | 51.7 | IC50 [1]: 37 µM
18 | COc1ccc(Nc2nc(Nc3ccccc3)nc(N3CCN(CCO)CC3)n2)cc1 | 77.3 | 19 | –
19 | Fc1ccc(Nc2nc(Nc3ccc(OC(F)(F)F)cc3)nc(N3CCOCC3)n2)cc1 | 85.5 | 62 | –

Row | Compound | inhibition at 10 µM [2] [%] | inhibition at 10 µM [3] [%] | further results
20 | COc1ccc(Nc2nc(Nc3ccccc3)nc(N3CCOCC3)n2)cc1 | 100 | 81.4 | IC50 [1]: 30 µM; Activity [5]: 1.65 g; Cmax [6]: 1290 ng/mL; Vdss [7]: 2.11 L/kg; half-life [8]: 1.16 h; Activity [9]: 27.3 g; Activity [10]: 29.3 g; MRT [11]: 1.88 h; Activity [12]: 40.7%; half-life [13]: 1.09 h; Activity [14]: 0.89 g; bioavailability [15]: 30.9%; clearance [16]: 22.7 mL/min/kg; IC50 [4]: 0.76 µM; MRT [17]: 1.06 h
21 | NS(=O)(=O)c1ccc(Nc2nc(NCc3ccccc3)nc(N3CCOCC3)n2)cc1 | 68.6 | – | Activity [3]: inactive
22 | FC(F)(F)Oc1ccc(Nc2nc(Nc3ccccc3)nc(N3CCOCC3)n2)cc1 | 87.3 | 63.4 | –
23 | COc1ccc(Nc2nc(Nc3ccc(OC)cc3)nc(N3CCN(CCO)CC3)n2)cc1 | 49.3 | – | Activity [3]: inactive
24 | COc1ccc(Nc2nc(Nc3ccc(S(N)(=O)=O)cc3)nc(N3CCOCC3)n2)cc1 | 83.2 | 69 | –
25 | Fc1ccc(Nc2nc(Nc3ccccc3)nc(N3CCOCC3)n2)cc1 | 90 | 60.1 | –
26 | Cc1ccc(CNc2nc(Nc3ccccc3)nc(N3CCOCC3)n2)cc1 | 75.3 | 15.7 | –
27 | NC(=O)c1ccc(Nc2nc(Nc3ccccc3)nc(N3CCOCC3)n2)cc1 | 87.8 | 85.8 | IC50 [1]: 8.1 µM; IC50 [4]: 9.6 µM
28 | Fc1ccc(Nc2nc(N3CCOCC3)nc(N3CCOCC3)n2)cc1 | 80.2 | – | Activity [3]: inactive
29 | c1ccc(CNc2nc(N3CCOCC3)nc(N3CCOCC3)n2)cc1 | 5.2 | – | Activity [3]: inactive
30 | COc1ccc(Nc2nc(Nc3ccc(SC)cc3)nc(N3CCOCC3)n2)cc1OC | 81.4 | 79.2 | –
31 | c1ccc(CNc2nc(Nc3ccccc3)nc(N3CCOCC3)n2)cc1 | 90.5 | 48.7 | –
32 | COc1ccc(Nc2nc(NCCO)nc(Nc3ccccc3)n2)cc1 | 13.7 | – | Activity [3]: inactive
33 | c1ccc(Nc2nc(N3CCOCC3)nc(N3CCOCC3)n2)cc1 | 80.5 | 44.9 | –
34 | CSc1ccc(Nc2nc(Nc3ccc(C)cc3)nc(N3CCOCC3)n2)cc1 | 54.1 | 71.1 | IC50 [4]: 120 µM
35 | c1ccc(Nc2nc(NCCN3CCOCC3)nc(Nc3ccccc3)n2)cc1 | 23.4 | 30.1 | –
36 | C1CN(c2nc(N3CCOCC3)nc(N3CCOCC3)n2)CCO1 | – | – | Activity [2]: inactive; Activity [3]: inactive
37 | OCCN1CCN(c2nc(Nc3ccccc3)nc(Nc3ccccc3)n2)CC1 | 76.1 | 22 | –
